Assays:
PON1 = PON1 (Homo sapiens, UniProt P27169); assay: Potency of esterase inhibitors, PON1; format: biochemical
Outline: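 PON1 used as crude lysate of baculovirus-infected insect cells in PBS. Added to 2-fold serial inhibitor dilutions (top concentration at most 100 µM) and preincubated 5 min. Cyanohydrin ester substrate then added to 50 µM final, DMSO ≤2%, in 100 mM phosphate pH 8, 0.1 mg/mL BSA, 37°C. Fluorescence (ex 330/em 465 nm) read kinetically for 10 min. IC50 from linear regression of log[inhibitor] against % remaining activity; triplicates, single experiment.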

FAAH [1] = biological target: T1, FAAH (Homo sapiens, UniProt O00519); assay: Potency of esterase inhibitors, FAAH; format: biochemical
T1 sequence (O00519 1-579): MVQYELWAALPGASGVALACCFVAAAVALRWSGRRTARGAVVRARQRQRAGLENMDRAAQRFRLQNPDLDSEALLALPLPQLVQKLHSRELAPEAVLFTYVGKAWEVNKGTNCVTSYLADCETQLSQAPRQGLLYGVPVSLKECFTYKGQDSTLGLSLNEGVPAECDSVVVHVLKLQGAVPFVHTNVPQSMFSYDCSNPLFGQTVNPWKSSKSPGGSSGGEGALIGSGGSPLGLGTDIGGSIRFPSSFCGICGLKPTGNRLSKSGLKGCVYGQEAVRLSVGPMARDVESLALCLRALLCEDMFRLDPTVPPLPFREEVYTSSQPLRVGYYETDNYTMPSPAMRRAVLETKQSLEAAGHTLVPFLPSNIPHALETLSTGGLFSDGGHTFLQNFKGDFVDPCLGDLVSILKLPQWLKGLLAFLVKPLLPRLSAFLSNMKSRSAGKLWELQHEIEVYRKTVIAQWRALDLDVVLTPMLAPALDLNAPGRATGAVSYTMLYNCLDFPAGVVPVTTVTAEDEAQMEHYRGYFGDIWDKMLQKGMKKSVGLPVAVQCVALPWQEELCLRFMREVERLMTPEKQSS

AADAC = biological target: T2, AADAC (Homo sapiens, UniProt P22760); assay: Potency of esterase inhibitors, AADAC; format: biochemical
T2 sequence (P22760 1-399): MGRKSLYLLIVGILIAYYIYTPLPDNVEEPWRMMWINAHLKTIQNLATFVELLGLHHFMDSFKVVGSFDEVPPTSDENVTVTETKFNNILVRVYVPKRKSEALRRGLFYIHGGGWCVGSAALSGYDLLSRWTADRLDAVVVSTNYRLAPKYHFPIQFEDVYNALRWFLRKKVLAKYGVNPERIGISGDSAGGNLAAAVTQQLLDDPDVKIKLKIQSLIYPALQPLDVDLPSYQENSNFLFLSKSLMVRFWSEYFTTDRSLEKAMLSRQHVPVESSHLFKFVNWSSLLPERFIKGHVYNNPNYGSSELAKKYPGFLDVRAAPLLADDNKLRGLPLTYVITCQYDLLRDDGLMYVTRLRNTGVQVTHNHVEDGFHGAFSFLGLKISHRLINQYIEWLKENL

hCE3 [2] = biological target: T3, hCE3 (Homo sapiens, UniProt Q6UWW8); assay: Potency of esterase inhibitors, hCE3; format: biochemical
T3 sequence (Q6UWW8 27-571): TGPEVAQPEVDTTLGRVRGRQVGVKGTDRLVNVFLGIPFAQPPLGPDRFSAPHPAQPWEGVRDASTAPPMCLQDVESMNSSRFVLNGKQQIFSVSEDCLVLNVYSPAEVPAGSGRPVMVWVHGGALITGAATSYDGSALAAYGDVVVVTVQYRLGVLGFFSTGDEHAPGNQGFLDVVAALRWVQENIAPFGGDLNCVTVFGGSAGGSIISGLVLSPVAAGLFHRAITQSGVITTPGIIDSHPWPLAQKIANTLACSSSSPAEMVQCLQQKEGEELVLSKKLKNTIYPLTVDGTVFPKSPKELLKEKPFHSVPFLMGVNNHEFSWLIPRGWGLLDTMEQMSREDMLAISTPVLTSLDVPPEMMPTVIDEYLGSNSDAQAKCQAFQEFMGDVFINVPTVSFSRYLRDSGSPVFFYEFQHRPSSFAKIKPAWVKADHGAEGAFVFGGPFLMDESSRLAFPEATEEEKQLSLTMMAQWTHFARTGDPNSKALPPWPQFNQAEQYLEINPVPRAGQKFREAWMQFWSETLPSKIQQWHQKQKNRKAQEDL

hCE1 [3] = biological target: T4, hCE1 (Homo sapiens, UniProt P23141); assay: Potency of esterase inhibitors, hCE1; format: biochemical
T4 sequence (P23141 18-567): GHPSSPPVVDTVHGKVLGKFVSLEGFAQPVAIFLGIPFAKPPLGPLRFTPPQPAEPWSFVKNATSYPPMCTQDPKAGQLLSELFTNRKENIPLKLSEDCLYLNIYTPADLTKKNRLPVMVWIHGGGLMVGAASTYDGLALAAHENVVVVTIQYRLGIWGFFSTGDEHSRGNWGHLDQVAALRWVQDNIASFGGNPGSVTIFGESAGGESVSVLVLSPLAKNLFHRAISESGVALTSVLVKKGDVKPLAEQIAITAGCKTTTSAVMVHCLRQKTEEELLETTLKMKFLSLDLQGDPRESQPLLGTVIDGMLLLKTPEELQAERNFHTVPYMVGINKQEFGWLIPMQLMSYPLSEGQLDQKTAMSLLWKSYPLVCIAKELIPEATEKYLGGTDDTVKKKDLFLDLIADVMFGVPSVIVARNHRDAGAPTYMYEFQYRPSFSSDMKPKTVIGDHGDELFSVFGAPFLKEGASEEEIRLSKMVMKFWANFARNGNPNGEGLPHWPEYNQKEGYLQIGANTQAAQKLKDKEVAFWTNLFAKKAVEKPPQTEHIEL

hCE2 [4] = biological target: T5, hCE2 (Homo sapiens, UniProt O00748); assay: Potency of esterase inhibitors, hCE2; format: biochemical
T5 sequence (O00748 27-559): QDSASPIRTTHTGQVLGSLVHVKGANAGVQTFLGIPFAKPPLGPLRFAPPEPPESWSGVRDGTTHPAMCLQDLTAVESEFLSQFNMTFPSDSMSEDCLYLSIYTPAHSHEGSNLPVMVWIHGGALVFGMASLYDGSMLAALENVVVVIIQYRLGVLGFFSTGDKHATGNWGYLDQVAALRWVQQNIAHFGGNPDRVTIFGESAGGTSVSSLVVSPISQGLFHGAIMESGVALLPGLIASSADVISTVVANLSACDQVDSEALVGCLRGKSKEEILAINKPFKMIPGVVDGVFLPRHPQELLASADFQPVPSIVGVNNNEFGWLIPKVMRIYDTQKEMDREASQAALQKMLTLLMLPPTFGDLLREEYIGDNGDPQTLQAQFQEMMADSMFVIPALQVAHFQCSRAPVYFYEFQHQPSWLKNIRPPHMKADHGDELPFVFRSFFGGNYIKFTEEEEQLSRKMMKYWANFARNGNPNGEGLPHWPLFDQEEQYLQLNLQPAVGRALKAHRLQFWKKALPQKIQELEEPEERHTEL

FAAH [5] = biological target: T1, FAAH; assay: Specific activity of FAAH towards substrates; format: biochemical; conditions: Table 2; [S] = 50 µM, 37°C, pH 8; estimated 6.9% purity
Outline: (§1)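 Enzymes expressed in baculovirus-infected High Five cells: hCE1 CHAPS-solubilised from the 100,000 g pellet, then DEAE-purified; hCE2/hCE3 crude soluble fraction; FAAH crude insoluble fraction. Substrate added to 50 µM final in 100 mM sodium phosphate pH 8.0, 0.1 mg/mL BSA, 1% DMSO. Fluorescence read every 30 s for ≥10 min at 37°C. Rates corrected for estimated purity: hCE1 25%, hCE2 4%, hCE3 3.5% (3% in footnotes), FAAH 6.9%. Triplicates.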

Lung S9 = assay: Substrate hydrolysis by pooled tissue S9, lung; format: biochemical, human
Outline: (§2)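 Commercial pooled human tissue S9 fraction added to substrate at 50 µM final in 100 mM sodium phosphate, pH 8.0, 0.1 mg/mL BSA. Fluorescence monitored every 30 s for at least 10 min at 37°C. Specific activity given as the mean of triplicates in one experiment, or mean ± standard deviation of 3 independent experiments run in triplicate.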

Intestine S9 = assay: Substrate hydrolysis by pooled tissue S9, intestine; format: biochemical, human
Outline: as §2

hCE2 [6] = biological target: T5, hCE2; assay: Specific activity of hCE2 towards substrates; format: biochemical
Outline: as §1

Liver S9 = assay: Substrate hydrolysis by pooled tissue S9, liver; format: biochemical, human
Outline: as §2

hCE1 [7] = biological target: T4, hCE1; assay: Specific activity of hCE1 towards substrates; format: biochemical
Outline: as §1

[8] = Background hydrolysis of substrates in phosphate buffer; format: physicochemical; conditions: phosphate buffer 100 mM, pH 8, 0.1 mg/mL BSA
hCE1 [9] = biological target: T4, hCE1; assay: Limit of detection and quantification for hCE1 using partially purified enzyme; format: biochemical; conditions: [S] = 50 µM; for LOD for hCE1: S/N > 3; for LOQ for hCE1: S/N > 9
Outline: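 Partially purified recombinant hCE1, without any matrix, diluted into wells with substrate at 50 µM. Assay run in 100 mM sodium phosphate, pH 8, 0.1 mg/mL BSA, 1% DMSO, at 37°C. S/N taken as mean signal of enzyme wells over the SD of […], quadruplicates in one experiment. LOD set as the lowest level with S/N > 3; LOQ as S/N > 9.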

Kidney S9 = assay: Substrate hydrolysis by pooled tissue S9, kidney; format: biochemical, human
Outline: as §2

hCE3 [10] = biological target: T3, hCE3; assay: Specific activity of hCE3 towards substrates; format: biochemical
Outline: as §1

[11] = Kinetic mode (30 s intervals for 30 minutes)

Sequence of PON1 (P27169 whole entry, species assumed): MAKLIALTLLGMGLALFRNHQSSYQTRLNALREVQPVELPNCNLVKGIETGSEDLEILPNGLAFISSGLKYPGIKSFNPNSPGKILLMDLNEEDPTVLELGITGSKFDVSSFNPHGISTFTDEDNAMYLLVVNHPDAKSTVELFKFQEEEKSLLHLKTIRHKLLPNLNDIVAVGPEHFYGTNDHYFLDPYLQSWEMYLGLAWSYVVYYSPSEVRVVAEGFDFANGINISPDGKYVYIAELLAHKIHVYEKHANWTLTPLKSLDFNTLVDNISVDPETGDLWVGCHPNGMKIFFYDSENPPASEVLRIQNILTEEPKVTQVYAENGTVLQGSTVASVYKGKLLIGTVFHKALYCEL

COc1ccc(C(=O)C(=O)c2ccccc2Cl)cc1OC [2-chloro-3’,4’- dimethoxybenzil, 2-chloro-3’,4’-dimethoxybenzil]
IC50 (PON1): 25 µM | IC50 (FAAH [1]): 7.6 µM | IC50 (AADAC): > 100 µM | IC50 (hCE3 [2]): > 100 µM | IC50 (hCE1 [3]): 2.5 µM

NC(Cc1cc(I)c(Oc2cc(I)c(O)c(I)c2)c(I)c1)C(=O)O (stereo not drawn) [Thyroxine]
IC50 (PON1): 2.1 µM | IC50 (FAAH [1]): > 100 µM | IC50 (AADAC): 0.73 µM | IC50 (hCE3 [2]): 23 µM | IC50 (hCE1 [3]): 1.5 µM | IC50 (hCE2 [4]): 16 µM | Selectivity hCE2/hCE1 (hCE2 [4]; from IC50 values): 0.094

COc1ccc2cc(C(C#N)OC(C)=O)ccc2c1 (stereo not drawn) [CMNA, cyano(6-methoxynaphthalen-2-yl)methyl acetate]
FAAH Specific activity (FAAH [5]): 13 pmol/min/µg | Hydrolysis Specific Activity (Lung S9): 13 ± 1 pmol/min/µg | Hydrolysis Specific Activity (Intestine S9): 74 ± 3 pmol/min/µg | hCE2 Specific activity (hCE2 [6]; Table 2, [S] = 50 µM, 37°C, pH 8, estimated 4% purity): 11000 pmol/min/µg | Hydrolysis Specific Activity (hCE2 [6]; Table 6, hCE2): 11,000 pmol/min/µg | Hydrolysis Specific Activity (Liver S9): 180 ± 30 pmol/min/µg | hCE1 Specific activity (hCE1 [7]; Table 2, [S] = 50 µM, 37°C, pH 8, estimated 25% purity): 3000 pmol/min/µg | Hydrolysis Specific Activity (hCE1 [7]; Table 6, hCE1): 3,000 pmol/min/µg | Rate of background hydrolysis [8]: 20 pmol/min | LOD for hCE1 (hCE1 [9]; Endpoint mode 1 hour): 0.98 ng | LOQ for hCE1 (hCE1 [9]; Endpoint mode 1 hour): 7.8 ng | LOD for hCE1 (hCE1 [9]; Endpoint mode 4 hours): 3.9 ng | LOD for hCE1 (hCE1 [9]; Endpoint mode 24 hours): 0.06 ng | LOD for hCE1 (hCE1 [9]; [11]): 2.0 ng | LOQ for hCE1 (hCE1 [9]; [11]): 3.9 ng | Hydrolysis Specific Activity (Kidney S9): 15 ± 5 pmol/min/µg | hCE3 Specific activity (hCE3 [10]; Table 2, [S] = 50 µM, 37°C, pH 8, estimated 3% purity): 150 pmol/min/µg | Hydrolysis Specific Activity (hCE3 [10]; Table 6, hCE3): 150 pmol/min/µg
